In assay [1] the test system is Mus musculus. The assay can be described thus: Effect on spontaneous locomotor activity in C57BL/6J mouse at 30 mg/kg, ip by automated assessment. The assay is classed as functional. The settings on record: route intraperitoneal. The method, boiled down:
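Male C57Bl/6 mice given 30 mg/kg ip, compared with vehicle-injected mice. Spontaneous locomotor activity was recorded automatically over a 40 min observation period after injection.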

The subject of assay [2] is Mus musculus. As to the kind of experiment: Impairment of contextual memory in C57BL/6J mouse at 30 mg/kg, ip. The assay is classed as functional, organism-based. Set-up: dose 30 mg/kg. The method, boiled down:
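Male C57Bl/6 mice aged 7–12 weeks, given an ip injection in 0.9% saline containing 2.5% encapsin, 20 min before training. Training was 4 min in the chamber, then three 33 s tones (85 dB, 2.9 kHz), each ending in a 0.75 mA shock for 3 s, 1 min apart. Twenty-four hours later, freezing was scored during a 4 min context test without shock.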

The target in assay [3] is T1, GABA A receptor alpha-4/beta-3/gamma-2 (Homo sapiens, UniProt P18507+P28472+P48169). The assay can be described thus: Activity at alpha-4-beta-3-gamma-2 GABAA receptor expressed in Xenopus oocytes assessed as inhibition in GABA-induced current by voltage clamp assay. The assay is classed as cell-based, Oocyte. In outline: (§1)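 cRNA for alpha and beta3 subunits (0.0065 ng/nL) plus gamma2 (0.032 ng/nL) injected into Xenopus oocytes, 50 nL each, recorded after ≥36 h. Two-electrode voltage clamp at -60 mV, room temperature, in Xenopus Ringer's pH 7.4. Drug (final 0.1% DMSO) preapplied 30 s, then coapplied with GABA at about EC20 until peak. Current normalized to response without drug.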
T1 sequence (P48169 whole entry, one chain of several): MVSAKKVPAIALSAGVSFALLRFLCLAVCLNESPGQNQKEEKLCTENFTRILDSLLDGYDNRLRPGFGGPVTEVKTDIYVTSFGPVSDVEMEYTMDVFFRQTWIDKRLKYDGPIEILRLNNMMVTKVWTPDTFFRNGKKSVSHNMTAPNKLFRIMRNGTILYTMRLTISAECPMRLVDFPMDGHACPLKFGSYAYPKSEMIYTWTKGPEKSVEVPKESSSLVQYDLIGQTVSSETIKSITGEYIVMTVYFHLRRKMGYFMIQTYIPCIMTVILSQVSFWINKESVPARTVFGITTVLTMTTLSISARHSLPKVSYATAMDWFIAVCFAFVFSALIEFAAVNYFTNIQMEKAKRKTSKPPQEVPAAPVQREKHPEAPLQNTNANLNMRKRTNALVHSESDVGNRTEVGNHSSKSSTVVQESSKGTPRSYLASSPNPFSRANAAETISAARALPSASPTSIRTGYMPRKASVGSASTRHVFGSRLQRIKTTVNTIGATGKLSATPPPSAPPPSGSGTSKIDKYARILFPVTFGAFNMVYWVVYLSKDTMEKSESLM

Assay [4] has as its target T2, GABA-A receptor; alpha-5/beta-3/gamma-2 (Homo sapiens, UniProt P18507+P28472+P31644).
T2 sequence (P18507 whole entry): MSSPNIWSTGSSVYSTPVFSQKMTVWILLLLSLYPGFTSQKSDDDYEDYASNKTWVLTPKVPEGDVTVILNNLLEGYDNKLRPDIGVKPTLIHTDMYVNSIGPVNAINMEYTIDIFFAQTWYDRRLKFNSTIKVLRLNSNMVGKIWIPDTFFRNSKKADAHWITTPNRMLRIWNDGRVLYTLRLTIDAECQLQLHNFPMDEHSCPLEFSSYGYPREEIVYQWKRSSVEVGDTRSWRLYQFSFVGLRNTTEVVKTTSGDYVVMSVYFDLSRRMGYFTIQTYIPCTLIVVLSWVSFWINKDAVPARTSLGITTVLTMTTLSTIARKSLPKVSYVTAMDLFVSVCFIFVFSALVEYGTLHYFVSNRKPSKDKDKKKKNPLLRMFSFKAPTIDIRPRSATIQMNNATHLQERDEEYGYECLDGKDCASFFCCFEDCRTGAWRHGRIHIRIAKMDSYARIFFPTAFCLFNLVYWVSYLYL
T2 sequence (P28472 whole entry): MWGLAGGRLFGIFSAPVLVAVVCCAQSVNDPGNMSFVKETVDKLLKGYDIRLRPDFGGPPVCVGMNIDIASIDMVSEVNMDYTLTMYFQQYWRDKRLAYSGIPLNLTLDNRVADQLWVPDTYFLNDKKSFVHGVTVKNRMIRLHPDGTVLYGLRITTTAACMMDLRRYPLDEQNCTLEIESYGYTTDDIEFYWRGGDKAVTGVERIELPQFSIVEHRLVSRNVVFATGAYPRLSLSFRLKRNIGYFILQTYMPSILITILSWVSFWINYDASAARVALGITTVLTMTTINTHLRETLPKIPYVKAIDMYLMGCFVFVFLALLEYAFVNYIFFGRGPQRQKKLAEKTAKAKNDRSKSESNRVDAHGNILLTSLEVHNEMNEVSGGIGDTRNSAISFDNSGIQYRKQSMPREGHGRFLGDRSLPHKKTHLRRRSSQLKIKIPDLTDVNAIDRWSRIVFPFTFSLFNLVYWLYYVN
T2 sequence (P31644 whole entry): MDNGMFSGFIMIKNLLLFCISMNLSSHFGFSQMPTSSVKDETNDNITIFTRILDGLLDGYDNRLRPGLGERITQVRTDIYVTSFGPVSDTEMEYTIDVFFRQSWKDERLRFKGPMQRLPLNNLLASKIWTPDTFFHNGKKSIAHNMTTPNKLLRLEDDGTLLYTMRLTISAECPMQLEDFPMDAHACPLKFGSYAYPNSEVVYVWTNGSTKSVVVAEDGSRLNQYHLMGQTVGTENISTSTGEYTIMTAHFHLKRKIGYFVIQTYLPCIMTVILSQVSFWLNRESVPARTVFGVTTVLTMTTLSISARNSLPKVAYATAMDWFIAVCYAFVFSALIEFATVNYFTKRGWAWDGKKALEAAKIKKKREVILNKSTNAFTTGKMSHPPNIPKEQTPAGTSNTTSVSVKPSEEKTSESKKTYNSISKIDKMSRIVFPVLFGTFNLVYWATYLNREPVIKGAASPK
The assay can be described thus: Activity at alpha-5-beta-3-gamma-2 GABAA receptor expressed in Xenopus oocytes assessed as inhibition in GABA-induced current by voltage clamp assay. In kind it is cell-based, Oocyte. In outline:
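cRNA-injected Xenopus oocytes (α5, β3 transcripts 0.0065 ng/nL, γ2 0.032 ng/nL; 50 nL), defolliculated after ≥36 h; two-electrode voltage clamp at −60 mV, room temperature, in Xenopus Ringer's pH 7.4. Ligand (1 µM; 0.1% DMSO final) preapplied 30 s, then coapplied with GABA at EC20 until peak; current change versus GABA alone.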

For assay [5], the target named is T3, GABA-A receptor; alpha-6/beta-3/gamma-2 (Homo sapiens, UniProt P18507+P28472+Q16445). As to the kind of experiment: Activity at alpha-6-beta-3-gamma-2 GABAA receptor expressed in Xenopus oocytes assessed as inhibition in GABA-induced current by voltage clamp assay. In kind it is cell-based, Oocyte. The method, boiled down:
as §1

For assay [6], the target named is T4, GABA-A receptor; alpha-2/beta-3/gamma-2 (Homo sapiens, UniProt P18507+P28472+P47869).
T4 sequence (P18507 whole entry): T2 sequence (P18507 whole entry)
T4 sequence (P28472 whole entry): T2 sequence (P28472 whole entry)
T4 sequence (P47869 whole entry): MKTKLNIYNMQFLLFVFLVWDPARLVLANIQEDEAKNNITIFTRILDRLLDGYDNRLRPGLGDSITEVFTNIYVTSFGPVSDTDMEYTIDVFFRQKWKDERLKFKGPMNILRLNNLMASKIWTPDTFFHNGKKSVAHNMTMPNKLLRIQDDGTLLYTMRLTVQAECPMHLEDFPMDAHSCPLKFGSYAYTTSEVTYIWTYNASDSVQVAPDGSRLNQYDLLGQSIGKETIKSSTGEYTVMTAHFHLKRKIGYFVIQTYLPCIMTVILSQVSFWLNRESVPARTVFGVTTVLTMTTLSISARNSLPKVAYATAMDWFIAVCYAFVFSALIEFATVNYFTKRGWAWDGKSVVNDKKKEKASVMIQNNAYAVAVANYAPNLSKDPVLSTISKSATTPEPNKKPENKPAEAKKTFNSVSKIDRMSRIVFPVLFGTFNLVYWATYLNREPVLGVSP
The assay can be described thus: Activity at alpha-2-beta-3-gamma-2 GABAA receptor expressed in Xenopus oocytes assessed as inhibition in GABA-induced current by voltage clamp assay. The assay is classed as cell-based, Oocyte. The method, boiled down: as §1

Assay [7] has as its target T5, GABA-A receptor; alpha-1/beta-3/gamma-2 (Homo sapiens, UniProt P14867+P18507+P28472).
T5 sequence (P14867 whole entry): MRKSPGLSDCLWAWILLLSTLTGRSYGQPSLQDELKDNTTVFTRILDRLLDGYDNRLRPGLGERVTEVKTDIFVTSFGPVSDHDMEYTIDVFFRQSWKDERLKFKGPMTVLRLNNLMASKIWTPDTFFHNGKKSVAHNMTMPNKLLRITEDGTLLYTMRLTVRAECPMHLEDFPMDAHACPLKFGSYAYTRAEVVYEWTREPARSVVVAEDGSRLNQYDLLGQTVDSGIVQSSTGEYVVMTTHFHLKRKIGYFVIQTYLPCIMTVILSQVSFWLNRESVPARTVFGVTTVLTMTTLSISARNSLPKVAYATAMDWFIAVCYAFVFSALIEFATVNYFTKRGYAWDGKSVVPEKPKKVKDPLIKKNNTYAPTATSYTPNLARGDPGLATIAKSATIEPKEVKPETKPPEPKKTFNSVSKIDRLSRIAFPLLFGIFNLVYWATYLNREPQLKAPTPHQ
T5 sequence (P18507 whole entry): T2 sequence (P18507 whole entry)
T5 sequence (P28472 whole entry): T2 sequence (P28472 whole entry)
As to the kind of experiment: Activity at GABAA alpha-1-beta-3-gamma-2 receptor expressed in Xenopus oocytes assessed as inhibition of GABA-induced current by voltage clamp assay. In kind it is cell-based, Oocyte. The method, boiled down: as §1

Assay [8] has as its target T3, GABA-A receptor; alpha-6/beta-3/gamma-2. The assay can be described thus: Binding affinity to GABAA alpha-6-beta-3-gamma-2 receptor. The assay is classed as protein-complex assay.
Assay [9] concerns the target T6, Gamma-aminobutyric acid receptor subunit alpha-3 (Homo sapiens, UniProt P18507+P28472+P34903).
T6 sequence (P34903 whole entry): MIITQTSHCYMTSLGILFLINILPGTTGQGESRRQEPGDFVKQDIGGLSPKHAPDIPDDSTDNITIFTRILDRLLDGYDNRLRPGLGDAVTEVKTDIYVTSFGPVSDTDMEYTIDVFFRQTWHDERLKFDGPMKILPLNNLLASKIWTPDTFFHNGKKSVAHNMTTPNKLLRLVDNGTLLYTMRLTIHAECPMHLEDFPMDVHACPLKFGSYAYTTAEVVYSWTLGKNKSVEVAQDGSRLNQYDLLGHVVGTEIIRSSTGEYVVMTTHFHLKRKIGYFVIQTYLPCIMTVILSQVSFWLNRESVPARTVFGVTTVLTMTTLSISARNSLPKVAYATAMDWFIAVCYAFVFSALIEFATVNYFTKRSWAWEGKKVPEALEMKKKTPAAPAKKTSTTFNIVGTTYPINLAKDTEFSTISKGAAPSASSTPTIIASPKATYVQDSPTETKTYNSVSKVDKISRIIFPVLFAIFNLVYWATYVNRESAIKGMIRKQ
The assay can be described thus: Binding affinity to GABAA alpha-3-beta-3-gamma-2 receptor.

The target of assay [10] is T5, GABA-A receptor; alpha-1/beta-3/gamma-2. As to the kind of experiment: Binding affinity to GABAA alpha-1-beta-3-gamma-2 receptor. The assay is classed as protein-complex assay.
For assay [11], the target named is T2, GABA-A receptor; alpha-5/beta-3/gamma-2. As to the kind of experiment: Binding affinity to GABAA alpha-5-beta-3-gamma-2 receptor. In kind it is protein-complex assay.
For assay [12], the target named is T4, GABA-A receptor; alpha-2/beta-3/gamma-2. The assay can be described thus: Binding affinity to GABAA alpha-2-beta-3-gamma-2 receptor.
Assay [13] addresses T1, GABA A receptor alpha-4/beta-3/gamma-2. The assay can be described thus: Binding affinity to GABAA alpha-4-beta-3-gamma-2 receptor. In kind it is protein-complex assay.

For three compounds, Activity, EC50 and Ki results are on record in ChEMBL document CHEMBL1157475, “Selective influence on contextual memory: physiochemical properties associated with selectivity of benzodiazepine ligands at GABAA receptors containing the alpha5 subunit” (J Med Chem, 2008).

pEC50, pKi: −log10 of the molar value. Active and inactive are the calls of the source. No cut-off for these calls is given here.

T3 sequence (Q16445 whole entry, one chain of several): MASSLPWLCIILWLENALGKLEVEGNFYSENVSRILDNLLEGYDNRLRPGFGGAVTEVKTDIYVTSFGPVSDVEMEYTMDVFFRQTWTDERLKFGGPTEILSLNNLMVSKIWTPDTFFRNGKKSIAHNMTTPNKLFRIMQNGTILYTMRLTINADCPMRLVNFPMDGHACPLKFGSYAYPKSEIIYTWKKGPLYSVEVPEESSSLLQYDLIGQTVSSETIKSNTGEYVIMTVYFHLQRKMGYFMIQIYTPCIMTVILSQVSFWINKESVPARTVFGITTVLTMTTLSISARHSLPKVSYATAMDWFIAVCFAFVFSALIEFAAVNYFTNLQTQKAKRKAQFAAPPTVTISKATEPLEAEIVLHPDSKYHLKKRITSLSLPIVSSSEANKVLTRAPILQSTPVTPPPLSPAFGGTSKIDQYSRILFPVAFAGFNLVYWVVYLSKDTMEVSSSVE

In turn, `C#Cc1ccc2c(c1)C(c1ccccc1)=N[C@H](C)c1c(C(=O)OCC)ncn1-2` displayed an Activity in the assay on Mus musculus [1] of 1026. For the same compound, the result in the assay on Mus musculus [2] was Active.
For orientation: pEC50 means the negative decadic logarithm of the EC50, by convention in mol/L. For the compound `C#Cc1ccc2c(c1)C(=O)N(C)Cc1c(C(=O)OC(C)(C)C)ncn1-2`, the pEC50 is 3.49 in [3]; 5.01 in [4]; 4.29 in assay [5]; 4.02 in [6]; 4.13 in [7].
In general, pKi refers to the Ki on a negative log10 scale, so that one unit is a factor of ten. Read a high pKi as a low Ki. On to `CN1CC2C(C(=O)OC(C)(C)C)=NCN2c2ccc(C#C[Si](C)(C)C)cc2C1=O` (stereo not drawn), for which the negative logarithm of the Ki (pKi) in assay [8] is 7.23; in assay [9] it was 6.59; in assay [10], 6.71; in [11] it was 8.58; in assay [12] it was 6.84; in assay [13], 8.58.
